Bioassay records: PubChem BioAssay, several laboratories
697 NFkB inh = lowers PMA/ionomycin-induced NF-kB signal in 697 B cells; 697 B-cell NF-kB luciferase reporter, 16 h; 330,000 tested, 0.33% active; inhibition, % at 4 µM; in the data active means inhibition above about 35%
UPR XBP1 act = adaptive UPR (XBP1) activation; 330,000 tested, 0.33% active; activation, % at 20 µM; CHO-XBP1 luciferase reporter, IRE1-XBP1 UPR activation, luminescence; percent of tunicamycin response, DMSO as zero;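 active means versus positive control, 20 µM dose yields 30% or more activation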
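Material: CHO-XBP1 cells stably carrying IRE1-XBP1-driven luciferase reporter | Medium: F12 with 10% serum | Compound dosing: 20 µM single concentration, DMSO 1% | Incubation: Overnight seeding at 37 °C, 6 h compound treatment at 37 °C | Detection: Steady-Glo luminescence read | Read-out basis: % activation of reporter signal versus tunicamycin and DMSO controls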
UPR CHOP act = activators of apoptotic arm of unfolded protein response (CHOP). CHO-CHOP luciferase reporter, UPR activation, luminescence; percent of tunicamycin response over DMSO baseline. activation, % at 10 µM. 330,000 tested, 0.34% active. AID 449763;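 active means at 10 µM dose, activation of 40% or more, normalized to positive control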
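System: CHO-CHOP luciferase reporter cell line; amount: 500 cells/well; buffer or medium: F12 medium containing 10% fetal bovine serum; incubation: 6 h compound exposure at 37 °C after overnight seeding; measured by: luciferase luminescence after 10 min with Steady-Glo reagent; evaluation: % reporter activation, DMSO baseline versus tunicamycin full activation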
CHOP inhibitor = CHOP inhibition in unfolded protein response. inhibition, % at 10 µM. AID 2732. 220,000 tested, 3.8% active. CHO-K1 CHOP-promoter luciferase, tunicamycin-induced, 15-18 h;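 active means compounds that reduced the stress-induced luciferase reporter signal by more than about 70% of percent inhibition, limit read from the data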
Gli-Sufu block = blocks Gli-Sufu signaling in a luciferase reporter. Sufu-KO-LIGHT fibroblasts, Gli luciferase reporter luminescence. inhibition, % at 5 µM. 340,000 tested, 0.74% active. AID 588413;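 active means inhibition above about 55%, limit read from the data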
Jurkat NFkB inh = lowers PMA/ionomycin-induced NF-kB signal in Jurkat cells; PMA/ionomycin-induced NF-kB luciferase reporter, luminescence; inhibition, % at 4 µM; 330,000 tested, 0.53% active; AID 435003; in the data active means inhibition above about 50%
CHOP inh conf = confirmation of CHOP induction inhibitors. AID 504437. CHO-CHOP promoter luciferase reporter, tunicamycin-induced, luminescence. inhibition, % at 10 µM. 2,100 tested, 45% active. shares compounds with CHOP inhibitor;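 active means mean of three repeat readings of reporter signal inhibition above a set limit, cut at about 70% in these data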
Jurkat NFkB conf = inhibitors of the PMA/ionomycin-induced NF-kB reporter in Jurkat cells, retest; 2,700 tested, 27% active; shares compounds with Jurkat NFkB inh; Jurkat NF-kB luciferase, 16 h; inhibition, % at 4 µM;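 active means inhibition reaching about 45% at 4 µM in either replicate, limit read from the data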
697 NFkB conf = inhibitors of the PMA/ionomycin-induced NF-kB reporter in 697 B cells, retest; 697 B-cell NF-kB luciferase, 16 h; shares compounds with 697 NFkB inh; 2,000 tested, 35% active; inhibition, % at 4 µM; in the data active means inhibition mostly above about 28%, no sharp cut-off; inactive means mostly below about 22%
CHOP UPR conf = apoptotic UPR (CHOP) activation, confirmed | 1,000 tested, 64% active | CHO-CHOP cells, CHOP-luciferase reporter luminescence; percent of tunicamycin response, DMSO as zero | shares compounds with UPR CHOP act | activation, % at 10 µM; in the data active means activation above about 33%
Hits are given with their value; 0 = inactive; - = not tested or not shown. In the library only some 3.9% were active in any assay of this set; here they are far more common.

SMILES	697 NFkB inh	UPR XBP1 act	UPR CHOP act	CHOP inhibitor	Gli-Sufu block	Jurkat NFkB inh	Jurkat NFkB conf	others
Cc1cc(C(=O)N2CCC3(CC2)OCCO3)no1	0	0	0	-	0	0	-
CCN1C[C@@]2(COC)C3[C@@H](OC)[C@H]4[C@@H]1[C@@]3(C1C[C@H]3[C@H](OC(C)=O)C1[C@]4(OC(C)=O)C[C@H]3OC)[C@@H](OC)C[C@H]2OC(C)=O (some centres undefined)	0	0	0	-	0	0	-
CCOP(=O)(OCC)/C(C#N)=C/c1ccoc1	-	-	-	0	0	-	-
C/C=C(\C)C(=O)N[C@@H](c1ccccc1)[C@@H](O)C(=O)O[C@H]1C[C@@]2(O)[C@@H](OC(=O)c3ccccc3)C3[C@](C)(C(=O)[C@H](O)C(=C1C)C2(C)C)[C@@H](O)C[C@H]1OC[C@@]31OC(C)=O (some centres undefined)	0	0	0	-	0	70	64
C/C=C(\C)C(=O)N[C@@H](c1ccccc1)[C@@H](O)C(=O)O[C@H]1C[C@@]2(O)[C@@H](OC(=O)c3ccccc3)C3[C@](C)(C(=O)[C@H](OC(C)=O)C(=C1C)C2(C)C)[C@@H](O)C[C@H]1OC[C@@]31OC(C)=O (some centres undefined)	0	0	0	-	0	66	71
COc1ccc(N2C(=O)/C(=C/c3cccs3)C(=O)NC2=S)cc1	0	0	462	104	0	0	-	CHOP inh conf=0;CHOP UPR conf=157
CC[n+]1c(/C=C/C=C/c2ccc(N(C)C)cc2)sc2ccccc21	0	0	0	0	87	70	0
COc1cc2c(cc1C=O)OCO2	0	0	0	0	0	0	-
COc1ccc(-c2cc(=Nc3ccccc3)c3cc(C)ccc3o2)cc1	0	0	0	0	0	0	0
COC(=O)C(Cc1ccc(N(CCCl)CCCl)cc1)N=Cc1ccccc1O (centres undefined)	0	0	0	-	64	51	0
O=C(c1cccn2c(=O)c3cc(Br)ccc3nc12)N1CCC2(CC1)OCCO2	0	0	0	0	0	0	-
COc1ccc(-n2cnc3cc(C(=O)N4CCC5(CC4)OCCO5)ccc32)cc1	0	0	0	0	0	50	0
Nc1ccccc1C(=O)OCCc1ccccc1	0	0	0	-	0	0	0	697 NFkB conf=0
Cc1cc(C)c2c(ccc3cccc[n+]32)c1	0	0	0	-	0	57	0
O=C1CN=C(c2ccccc2)c2oc3ccc(Br)cc3c2N1	0	0	0	0	0	0	-
N=C1c2ccccc2CN1c1ncccn1	0	0	0	0	0	0	-
CCN1/C(=C\C=C\C2=[N+](CC)c3ccccc3C2(C)C)C(C)(C)c2ccccc21	0	0	46	103	94	100	80	CHOP inh conf=140;CHOP UPR conf=0
C[C@H]1CCCC(=O)CCC/C=C/c2cc(O)cc(O)c2C(=O)O1	0	0	0	0	0	0	-
Cc1[nH]c2ccc(OC(F)(F)F)cc2c1CCNCc1cccc([N+](=O)[O-])c1	0	0	0	-	0	0	-
CC1=CC2/C=C(\C)CCC(O)C(O)/C=C/C(=O)C23C(=O)NC(CC(C)C)C3C1C (centres undefined)	38	0	0	105	0	79	0	CHOP inh conf=125;697 NFkB conf=0
CCOC(=O)c1c(-n2c(C)cc(/C=C3/C(=O)NC(=O)N(CC)C3=O)c2C)sc2c1CCCC2	0	0	0	-	0	0	-
COc1cc2c(cc1OC)-c1c3c(cc4c1[C@@H](C2)N(C)CC4)OCO3	0	0	0	0	0	60	0
COc1cc([C@@H]2c3cc4c(cc3[C@@H](OC)[C@H]3COC(=O)[C@H]23)OCO4)cc(OC)c1O	0	0	0	0	0	57	47
Cc1ccc(/C=C2\C(=O)NC(=S)N(c3ccc(F)cc3)C2=O)s1	0	0	393	103	0	0	-	CHOP inh conf=0;CHOP UPR conf=0
COc1cccc(OC)c1C1=NCC(=O)Nc2c1oc1ccc(Br)cc21	0	0	0	-	57	56	61
SMILES	697 NFkB inh	UPR XBP1 act	UPR CHOP act	CHOP inhibitor	Gli-Sufu block	Jurkat NFkB inh	Jurkat NFkB conf	others
CCOC(=O)c1c(-n2c(C)cc(C=C3C(=O)NC(=S)NC3=O)c2C)sc2c1CCCC2	0	0	185	107	0	0	-	CHOP inh conf=140;CHOP UPR conf=0
CC[n+]1c(-c2ccccc2)c2cc(N)ccc2c2ccc(N)cc21	-	-	-	-	0	-	-
N/C(=N\[N+](=O)[O-])N1CCN(C(=O)c2ccccn2)CC1	0	0	0	-	0	0	-
Cc1cccn2c(=O)c3cc(C(=O)N4CCC5(CC4)OCCO5)n(C)c3nc12	0	0	0	0	0	53	0
Cc1cc(=O)oc2cc3c(cc12)CCCN3	0	0	0	-	0	0	-
CC(=O)O[C@@]12CO[C@@H]1C[C@H](O)[C@@]1(C)C(=O)[C@H](O)C3=C(C)[C@@H](O)C[C@@](O)([C@@H](OC(=O)c4ccccc4)C12)C3(C)C (some centres undefined)	0	0	0	-	0	0	-
CCOc1cccc(CNCCc2c(C)[nH]c3ccc(OC(F)(F)F)cc23)c1O	0	0	0	-	0	66	0
CCOC(=O)C1C(OC(=O)c2ccccc2)CC2CCC1N2C (centres undefined)	-	-	-	-	0	-	-
COc1cccc(NP2(=O)OCC(C)([N+](=O)[O-])CO2)c1 (centres undefined)	-	-	-	-	0	-	-
COc1cc2nc(CN3CC=C(c4ccccc4)CC3)[nH]c(=O)c2cc1OC	0	0	0	-	0	59	52
CCOC(=O)C(NC(=O)C(Cc1ccc(N(CCCl)CCCl)cc1)NC(C)=O)C(C)C (centres undefined)	0	0	0	0	0	0	-
COC1=CC2C3Cc4ccc(OC)c(O)c4C2(CCN3C)CC1=O (centres undefined)	-	-	-	-	0	-	-
CC(=O)OC(C)(C)/C=C/C(=O)C(C)(O)C1[C@H](O)C[C@@]2(C)C3CC=C4C(CC[C@@H](O)C4(C)C)[C@]3(CO)C(=O)C[C@]12C (some centres undefined)	0	0	0	-	80	81	0
CCOc1ccc(C(C)=O)cc1Cn1ccsc1=N	-	-	-	-	0	-	-
